Measurements reported in ChEMBL document CHEMBL4024801, “Synthesis and Structure-Activity Relationship (SAR) Studies of Novel Pyrazolopyridine Derivatives as Inhibitors of Enterovirus Replication” (J Med Chem, 2018).

Legend:
[1] = test system: Coxsackievirus B3; assay: Antiviral activity against Coxsackievirus B3 infected in human HeLa-RW cells assessed as protection against virus-induced cytopathic effect after 3 to 4 days by crystal violet staining-based spectrophotometric method; type: functional, cell-based; conditions: Enterovirus B
Summary of the method: (§1)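 HeLa-RW cells grown in DMEM with penicillin, streptomycin, glutamine and 10% FBS. They were infected at a low MOI pre-set to give full CPE in 3-4 days. Compound in DMSO was added as serial 2-fold dilutions (7 points), each in triplicate. When control CPE was maximal, cells were fixed with 4% formaldehyde, stained with 0.25% crystal violet and read at OD590. EC50 came from a four-parameter or sigmoidal fit.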

[2] = test system: Poliovirus 1; assay: Antiviral activity against Poliovirus 1 infected in human HeLa-RW cells assessed as protection against virus-induced cytopathic effect after 3 to 4 days by crystal violet staining-based spectrophotometric method; type: functional, cell-based; conditions: Enterovirus C; summary of the method: as §1
[3] = test system: Poliovirus 3; assay: Antiviral activity against Poliovirus 3 infected in human HeLa-RW cells assessed as protection against virus-induced cytopathic effect after 3 to 4 days by crystal violet staining-based spectrophotometric method; type: functional, cell-based; conditions: Enterovirus C; summary of the method: as §1
[4] = test system: Enterovirus A71; assay: Antiviral activity against Enterovirus A71 infected in monkey LLC-MK2 cells assessed as protection against virus-induced cytopathic effect after 3 to 4 days by crystal violet staining-based spectrophotometric method; type: functional, cell-based; conditions: Enterovirus A
Summary of the method: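 EV-A71 was tested in LLC-MK2 cells grown in DMEM with 10% FBS, penicillin, streptomycin and glutamine, at a low MOI preset to give full CPE in 3–4 days. Compound was dissolved in DMSO and diluted 2-fold, in triplicate. Cells were fixed with formaldehyde when control CPE was maximal, then stained with crystal violet and read at OD590. EC50 came from a 7-point four-parameter or sigmoidal fit.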

[5] = test system: LLC-MK2; assay: Cytotoxicity against monkey LLC-MK2 cells after 3 to 4 days by crystal violet staining-based spectrophotometric method; type: cell-based, Macaca mulatta; conditions: rhesus monkey
Summary of the method: (§2)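 Uninfected cells (HeLa-RW or LLC-MK2, in DMEM with penicillin, streptomycin, glutamine and 10% FBS) were exposed to serial 2-fold compound dilutions for the same period as the CPE assay. They were then fixed with formaldehyde, stained with crystal violet and read by OD590 spectrophotometry to derive CC50. Values are means ± s.d. of 3 experiments, or the average of triplicates in one.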

[6] = Selectivity index, ratio of CC50 for human HeLa-RW cells to EC50 for Coxsackievirus B3; type: toxicity; conditions: read-out: Ratio CC50/EC50
Summary of the method: (§3)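 HeLa-RW cells in DMEM with 10% FBS were used for both arms. For EC50, cells were infected with CVB3-H3 at a low MOI giving full CPE in 3–4 days and exposed to 2-fold compound dilutions, in triplicate, with a 7-point fit. For CC50, uninfected cells got 2-fold dilutions for the same period. Both arms were fixed, crystal violet-stained and read at OD590.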

[7] = Cytotoxicity against human HeLa-RW cells after 3 to 4 days by crystal violet staining-based spectrophotometric method; type: cell-based; conditions: hela-rw; summary of the method: as §2
[8] = Selectivity index, ratio of CC50 for monkey LLC-MK2 cells to EC50 for Enterovirus A71; type: toxicity; conditions: read-out: Ratio CC50/EC50
Summary of the method: as §3, with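 “LLC-MK2” for “HeLa-RW”, “EV-A71” for “CVB3-H3”, “triplicate.” for “triplicate, with a 7-point fit.”, “formaldehyde-fixed,” for “fixed,”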

SMILES | EC50 [1] | EC50 [2] | EC50 [3] | EC50 [4] | CC50 [5] | selectivity ratio [6] | CC50 [7] | selectivity ratio [8]
CC(C)n1ncc2c(C(=O)Nc3cc(F)cc(F)c3)cc(-c3cccs3)nc21 | > 10 µM | > 10 µM | > 10 µM | > 10 µM | – | – | – | –
CC(C)n1ncc2c(C(=O)Nc3ccc(F)cc3)cc(C3CC3)nc21 | 3.3 µM | > 25 µM | > 25 µM | 3.2 µM | 12.5 µM | 3 | 10 µM | 3.9
CC(C)n1ncc2c(C(=O)N(C)c3ccccn3)cc(-c3cccs3)nc21 | > 25 µM | > 10 µM | > 10 µM | > 10 µM | – | – | – | –
CC(C)n1ncc2c(NC(=O)c3cc(-c4cccs4)nc4c3cnn4C(C)C)cc(-c3cccs3)nc21 | > 10 µM | > 10 µM | > 10 µM | > 10 µM | – | – | – | –
CC(C)n1ncc2c(C(=O)Nc3ccccc3F)cc(-c3nccs3)nc21 | > 10 µM | > 10 µM | > 10 µM | > 10 µM | – | – | – | –
CC(C)n1ncc2c(C(=O)Nc3c(F)cccc3F)cc(-c3cccs3)nc21 | 3.2 µM | > 25 µM | > 25 µM | 3.4 µM | > 200 µM | > 62.5 | > 200 µM | > 58.8
CC(C)n1ncc2c(C(=O)Nc3ccc(F)cc3)cc(-c3ccco3)nc21 | 2.4 µM | > 25 µM | > 25 µM | 2.6 µM | > 200 µM | > 83 | > 200 µM | > 76.9
CC(C)n1ncc2c(C(=O)Nc3cccc(F)c3F)cc(-c3cccs3)nc21 | 2.7 µM | > 25 µM | > 25 µM | 3 µM | 75 µM | > 74.1 | > 200 µM | 25
CC(C)n1ncc2c(S(=O)(=O)Nc3ccc(F)cc3)cc(-c3cccs3)nc21 | > 10 µM | > 10 µM | > 10 µM | > 10 µM | – | – | – | –
CC(C)n1ncc2c(C(=O)Nc3ccccn3)cc(-c3ccccc3)nc21 | 1.6 µM | > 25 µM | > 25 µM | 0.7 µM | 12.5 µM | 11.8 | 18.8 µM | 17.9
CC(C)n1ncc2c(C(=S)Nc3ccc(F)cc3)cc(-c3cccs3)nc21 | > 10 µM | > 10 µM | > 10 µM | > 10 µM | – | – | – | –
CC(C)n1cnc2c(C(=O)Nc3ccc(F)cc3)cc(-c3cccs3)nc21 | > 10 µM | > 10 µM | > 10 µM | > 10 µM | – | – | – | –
CC(C)n1ncc2c(C(=O)Nc3ccc(F)cc3)nc(-c3cccs3)nc21 | > 10 µM | > 10 µM | > 10 µM | > 10 µM | – | – | – | –
CC(C)n1ncc2c(NS(=O)(=O)c3ccc(F)cc3)cc(-c3cccs3)nc21 | > 10 µM | > 10 µM | > 10 µM | > 10 µM | – | – | – | –
CC(C)n1ncc2c(C(=O)Nc3ccc(S(N)(=O)=O)cc3)cc(-c3cccs3)nc21 | > 10 µM | > 10 µM | > 10 µM | > 10 µM | – | – | – | –
CC(C)n1ncc2c(C(=O)Nc3ccccc3F)cc(-c3ccncc3)nc21 | 5.1 µM | > 25 µM | > 25 µM | > 10 µM | 45 µM | 7.4 | 37.5 µM | –
CC(C)n1ncc2c(C(=O)Nc3ccccc3C(F)(F)F)cc(-c3cccs3)nc21 | > 10 µM | > 10 µM | > 10 µM | > 10 µM | – | – | – | –
CC(C)n1ccc2c(C(=O)Nc3ccncc3)cc(-c3cccs3)nc21 | > 10 µM | > 10 µM | > 10 µM | > 10 µM | – | – | – | –
CC(C)n1ncc2c(C(=O)Nc3ccccc3F)cc(-c3cncs3)nc21 | 3.3 µM | > 25 µM | > 25 µM | 3.7 µM | 100 µM | > 60.6 | > 200 µM | 27

SMILES | EC50 [1] | EC50 [2] | EC50 [3] | EC50 [4] | CC50 [5] | selectivity ratio [6] | CC50 [7] | selectivity ratio [8]
CC(C)n1ncc2c(C(=O)Nc3ccc(F)cc3)cc(-c3cccs3)nc21 | 0.7 µM | > 25 µM | > 25 µM | 0.9 µM | > 200 µM | > 286 | > 200 µM | > 222
CC(C)n1ncc2c(C(=N)Nc3cccnc3)cc(-c3cccs3)nc21 | > 10 µM | > 10 µM | > 10 µM | > 10 µM | – | – | – | –
CC(C)n1ncc2c(C(=O)Nc3ccccc3F)cc(-c3cccnc3)nc21 | 7 µM | > 25 µM | > 25 µM | > 10 µM | 50 µM | 5.4 | 37.5 µM | –
CC(C)n1ncc2c(C(=O)Nc3ccc(F)c(F)c3)cc(-c3cccs3)nc21 | 1.3 µM | > 10 µM | > 10 µM | > 25 µM | > 200 µM | > 154 | > 200 µM | –
CC(C)n1ncc2c(C(=O)Nc3cccc(S(N)(=O)=O)c3)cc(C3CC3)nc21 | > 10 µM | > 10 µM | > 10 µM | > 10 µM | – | – | – | –
CC(C)n1ncc2c(C(=O)Nc3ccc(F)cc3Br)cc(-c3cccs3)nc21 | > 10 µM | > 10 µM | > 10 µM | > 10 µM | – | – | – | –
CC(C)n1ccc2c(C(=O)Nc3ccc(F)cc3)cc(-c3cccs3)nc21 | 3.1 µM | > 25 µM | > 25 µM | > 25 µM | > 200 µM | > 64.5 | > 200 µM | –
CC(C)n1ncc2c(C(=O)Nc3ccncc3)cc(-c3ccsc3)nc21 | > 10 µM | > 10 µM | > 10 µM | > 10 µM | – | – | – | –
CC(C)n1nnc2c(C(=O)Nc3ccc(F)cc3)cc(-c3cccs3)nc21 | > 10 µM | > 10 µM | > 10 µM | > 10 µM | – | – | – | –
CC(C)n1ncc2c(-c3nc4ccc(F)cc4o3)cc(-c3cccs3)nc21 | > 10 µM | > 10 µM | > 10 µM | > 10 µM | – | – | – | –
CC(C)n1ncc2c(C(=O)Nc3ccc(F)cc3F)cc(-c3cccs3)nc21 | 1.4 µM | > 25 µM | > 25 µM | 1.6 µM | > 200 µM | > 143 | > 200 µM | > 125
CC(C)n1ncc2c(C(=O)Nc3ccccc3F)cc(-c3ccccn3)nc21 | 6.9 µM | > 25 µM | > 25 µM | > 10 µM | 100 µM | > 29 | > 200 µM | –
CC(C)n1ncc2c(C(=O)Nc3ccc(F)cc3)cc(-c3ccsc3)nc21 | 1.3 µM | > 25 µM | > 25 µM | 1.4 µM | > 200 µM | 19.2 | 25 µM | > 143
CC(C)n1ncc2c(C(=O)Nc3ccccc3F)cc(-c3ccccc3)nc21 | 4.5 µM | > 25 µM | > 25 µM | 5.7 µM | > 200 µM | 8.3 | 37.5 µM | > 35.1
CC(C)n1ncc2c(C(=O)Nc3cc(F)ccc3F)cc(-c3cccs3)nc21 | 2.7 µM | > 25 µM | > 25 µM | 3.5 µM | 100 µM | > 74.1 | > 200 µM | 28.6
CC(C)n1ncc2c(C(=O)Nc3ccccn3)cc(C3CC3)nc21 | 4.7 µM | > 25 µM | > 25 µM | 4.7 µM | 25 µM | 5.3 | 25 µM | 5.3
CC(C)n1ncc2c(C(=N)Nc3ccc(F)cc3)cc(-c3cccs3)nc21 | > 10 µM | > 10 µM | > 10 µM | > 10 µM | – | – | – | –
CC(C)n1ncc2c(C(=O)Nc3ccc(C(F)(F)F)cc3)cc(-c3cccs3)nc21 | > 25 µM | > 25 µM | > 25 µM | > 25 µM | – | – | – | –
CC(C)n1ncc2c(C(=O)Nc3ccccc3F)cc(-c3cnco3)nc21 | > 10 µM | > 10 µM | > 10 µM | > 10 µM | – | – | – | –
